ChEMBL document CHEMBL4038284, “Synthesis of novel quinoline-based 4,5-dihydro-1H-pyrazoles as potential anticancer, antifungal, antibacterial and antiprotozoal agents” (Eur J Med Chem, 2017)
≈ marks a conversion by molar mass, not a printed value.

Assays:
Cryptococcus neoformans [1] = experiment: Growth inhibition of Cryptococcus neoformans ATCC 32264 at 250 ug/ml incubated for 48 hrs under dark condition by broth microdilution method relative to control; format: functional; settings: ATCC 32264, 48 h, read-out: GI
In short: (§1)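 CLSI M27-A3 broth microdilution in RPMI-1640, DMSO ≤1%. Inoculum 1-5 × 10^3 CFU/mL. Incubated 48 h at 30 °C, dark. % inhibition = 100 − (OD405 test − sterility control)/(OD405 growth control − sterility control), with growth and sterility control wells. Triplicate.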

Candida albicans [2] = experiment: Growth inhibition of Candida albicans ATCC 10231 at 15.62 ug/ml incubated for 48 hrs under dark condition by broth microdilution method relative to control; format: functional; settings: ATCC 10231, 48 h, read-out: GI; in short: as §1
U-937 = experiment: Cytotoxicity against human U937 cells after 72 hrs by MTT assay; format: cell-based; settings: u-937, 72 h
In short: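 Exponentially growing U-937 at 1 × 10^5 cells/mL in RPMI-1640 with 10% FBS were exposed to 200, 50, 12.5 and 3.125 µg/mL for 72 h at 37 °C, 5% CO2. MTT for 3 h, stopped with isopropanol/SDS, formazan read at 570 nm, blank-corrected. LC50 by Probit from % viability against untreated cells. Triplicate, at least two independent experiments.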

Candida albicans [3] = experiment: Growth inhibition of Candida albicans ATCC 10231 at 125 ug/ml incubated for 48 hrs under dark condition by broth microdilution method relative to control; format: functional; settings: ATCC 10231, 48 h, read-out: GI; in short: as §1
Candida albicans [4] = experiment: Growth inhibition of Candida albicans ATCC 10231 at 62.5 ug/ml incubated for 48 hrs under dark condition by broth microdilution method relative to control; format: functional; settings: ATCC 10231, 48 h, read-out: GI; in short: as §1
Trypanosoma cruzi = experiment: Antitrypanosomal activity against Trypanosoma cruzi Tulahuen intracellular amastigote harboring LacZ infected in human U937 cells after 72 hrs by CPRG/Nonidet reagent based spectrophotometric method; format: functional, cell-based; settings: U-937, 72 h
In short: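 U-937 cells at 2.5 × 10^5 cells/mL in RPMI-1640 with 10% serum and 0.1 µg/mL PMA were infected with β-galactosidase-transfected Tulahuen epimastigotes at 5 parasites per cell. Infected cells were exposed to 50, 12.5, 3.125 and 0.78 µg/mL for 72 h. CPRG (100 uM) and 0.1% Nonidet P-40 were added for 3 h, read at 570 nm. EC50 by Probit. Triplicate, at least two experiments; benznidazole as reference.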

Staphylococcus aureus [5] = experiment: Antibacterial activity against methicillin-sensitive Staphylococcus aureus ATCC 25923 after 24 hrs by resazurin dye based microdilution assay; format: functional; settings: ATCC 25923, 24 h
In short: (§2)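 MIC taken as the lowest concentration giving visible inhibition and/or by resazurin (1 mg/mL). Gentamicin was the control. Run in duplicate, repeated at least three times.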

Candida albicans [6] = experiment: Growth inhibition of Candida albicans ATCC 10231 at 31.25 ug/ml incubated for 48 hrs under dark condition by broth microdilution method relative to control; format: functional; settings: ATCC 10231, 48 h, read-out: GI; in short: as §1
Cryptococcus neoformans [7] = experiment: Growth inhibition of Cryptococcus neoformans ATCC 32264 at 62.5 ug/ml incubated for 48 hrs under dark condition by broth microdilution method relative to control; format: functional; settings: ATCC 32264, 48 h, read-out: GI; in short: as §1
Candida albicans [8] = experiment: Growth inhibition of Candida albicans ATCC 10231 at 3.4 ug/ml incubated for 48 hrs under dark condition by broth microdilution method relative to control; format: functional; settings: ATCC 10231, 48 h, read-out: GI
Staphylococcus aureus [9] = experiment: Antibacterial activity against methicillin-resistant Staphylococcus aureus ATCC 43300 after 24 hrs by resazurin dye based microdilution assay; format: functional; settings: ATCC 43300, 24 h
In short: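 Broth microdilution in Mueller Hinton broth, inoculum 5 × 10^5 – 8 × 10^5. Compound stocks diluted in MHB with 5% DMSO and 0.1% Tween 80. Incubation 24 h at 35-37 °C. MIC is the lowest concentration with visible growth inhibition and/or by resazurin (1 mg/mL) read-out. Gentamicin as control. Run in duplicate, replicated at least three times.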

Klebsiella pneumoniae [10] = experiment: Antibacterial activity against ESBL positive Klebsiella pneumoniae ATCC 700603 after 24 hrs by resazurin dye based microdilution assay; format: functional; settings: Klebsiella pneumoniae, 700603, 24 h; in short: as §2
Cryptococcus neoformans [11] = experiment: Growth inhibition of Cryptococcus neoformans ATCC 32264 at 3.4 ug/ml incubated for 48 hrs under dark condition by broth microdilution method relative to control; format: functional; settings: ATCC 32264, 48 h, read-out: GI
Escherichia coli = experiment: Antibacterial activity against Escherichia coli ATCC 25922 after 24 hrs by resazurin dye based microdilution assay; format: functional; settings: ATCC 25922, 24 h; in short: as §2
Candida albicans [12] = experiment: Growth inhibition of Candida albicans ATCC 10231 at 7.8 ug/ml incubated for 48 hrs under dark condition by broth microdilution method relative to control; format: functional; settings: ATCC 10231, 48 h, read-out: GI; in short: as §1
Candida albicans [13] = experiment: Growth inhibition of Candida albicans ATCC 10231 at 250 ug/ml incubated for 48 hrs under dark condition by broth microdilution method relative to control; format: functional; settings: ATCC 10231, 48 h, read-out: GI; in short: as §1
Staphylococcus aureus [14] = experiment: Antibacterial activity against vancomycin-intermediate Staphylococcus aureus after 24 hrs by resazurin dye based microdilution assay; format: functional; in short: as §2
Plasmodium falciparum = experiment: Antiplasmodial activity against chloroquine-sensitive Plasmodium falciparum 3D7 assessed as reduction in parasitic LDH activity after 48 hrs by Malstat reagent based […] method; format: functional; settings: 3D7, 48 h
In short: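 Unsynchronized P. falciparum 3D7 at 0.5% parasitemia and 1% hematocrit in RPMI with 3% Albumax II. Exposed to 100, 25, 6.25 and 1.56 µg/mL for 48 h at 37 °C under 90% N2/5% CO2/5% O2. After three freeze-thaw cycles, LDH measured with Malstat and NBT/PES, 1 h in the dark, read at 650 nm. IC50 by Probit; triplicate, ≥2 experiments.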

Cryptococcus neoformans [15] = experiment: Growth inhibition of Cryptococcus neoformans ATCC 32264 at 15.62 ug/ml incubated for 48 hrs under dark condition by broth microdilution method relative to control; format: functional; settings: ATCC 32264, 48 h, read-out: GI; in short: as §1
Cryptococcus neoformans [16] = experiment: Growth inhibition of Cryptococcus neoformans ATCC 32264 at 7.8 ug/ml incubated for 48 hrs under dark condition by broth microdilution method relative to control; format: functional; settings: ATCC 32264, 48 h, read-out: GI; in short: as §1
Neisseria gonorrhoeae = experiment: Antibacterial activity against beta lactamase positive Neisseria gonorrhoeae ATCC 31426 by oxidase test; format: functional
In short: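 Agar dilution MIC on GC agar with 1% isovitalex containing increasing compound concentrations. Plates inoculated with about 1×10^4 CFU (5 µL). MIC is the lowest concentration that inhibited growth, with growth confirmed by oxidase test. Run in duplicate, repeated at least three times.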

Cryptococcus neoformans [17] = experiment: Growth inhibition of Cryptococcus neoformans ATCC 32264 at 31.25 ug/ml incubated for 48 hrs under dark condition by broth microdilution method relative to control; format: functional; settings: ATCC 32264, 48 h, read-out: GI; in short: as §1
Leishmania panamensis = experiment: Antileshmanial activity against EpiR/GFP fused Leishmania panamensis MHOM/CO/87/UA140 intracellular amastigotes infected in human […] cells after 72 hrs by flow cytometric method; format: functional, cell-based; settings: MHOM/CO/87/UA140, 72 h
In short: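 PMA-treated U-937 cells (3 × 10^5 cells/mL) infected with stationary-phase GFP L. panamensis promastigotes (15:1), 3 h at 34 °C, then washed. After 24 h, compounds added at 50, 12.5, 3.125 and 0.78 µg/mL for 72 h at 37 °C. EC50 by Probit; triplicate, two experiments.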

Candida albicans [18] = experiment: Antifungal activity against Candida albicans ATCC 10231 incubated for 48 hrs under dark condition by broth microdilution method; format: functional; settings: ATCC 10231, 48 h
In short: (§3)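 CLSI M27-A3 broth microdilution in RPMI-1640, DMSO ≤1%, compounds at 250-0.98 µg/mL final. Inoculum 1-5 × 10^3 CFU/mL. Incubated 48 h at 30 °C in a moist dark chamber, read at OD405. MIC80 and MIC50 taken from % inhibition dose-response curves (mean ± SEM, triplicate). Amphotericin B was the positive control.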

Cryptococcus neoformans [19] = experiment: Antifungal activity against Cryptococcus neoformans ATCC 32264 incubated for 48 hrs under dark condition by broth microdilution method; format: functional; settings: ATCC 32264, 48 h; in short: as §3
Pseudomonas aeruginosa = experiment: Antibacterial activity against Pseudomonas aeruginosa ATCC 27853 after 24 hrs by resazurin dye based microdilution assay; format: functional; settings: ATCC 27853, 24 h; in short: as §2
Cryptococcus neoformans [20] = experiment: Growth inhibition of Cryptococcus neoformans ATCC 32264 at 125 ug/ml incubated for 48 hrs under dark condition by broth microdilution method relative to control; format: functional; settings: ATCC 32264, 48 h, read-out: GI; in short: as §1
Klebsiella pneumoniae [21] = experiment: Antibacterial activity against carbapenemase positive Klebsiella pneumoniae BAA 1705 after 24 hrs by resazurin dye based microdilution assay; format: functional; settings: BAA 1705, 24 h; in short: as §2

Compound	inhibition of growth at 250 µg/mL (Cryptococcus neoformans [1]) [%]	inhibition of growth at 15.62 µg/mL (Candida albicans [2]) [%]	LC50 (U-937) [µg/mL]	inhibition of growth at 125 µg/mL (Candida albicans [3]) [%]	inhibition of growth at 62.5 µg/mL (Candida albicans [4]) [%]	EC50 (Trypanosoma cruzi) [µg/mL]	MIC (Staphylococcus aureus [5]) [µg/mL]	inhibition of growth at 31.25 µg/mL (Candida albicans [6]) [%]	inhibition of growth at 62.5 µg/mL (Cryptococcus neoformans [7]) [%]	inhibition of growth at 3.4 µg/mL (Candida albicans [8]) [%]	MIC (Staphylococcus aureus [9]) [µg/mL]	MIC (Klebsiella pneumoniae [10]) [µg/mL]	inhibition of growth at 3.4 µg/mL (Cryptococcus neoformans [11]) [%]	MIC (Escherichia coli) [µg/mL]	inhibition of growth at 7.8 µg/mL (Candida albicans [12]) [%]	inhibition of growth at 250 µg/mL (Candida albicans [13]) [%]	MIC (Staphylococcus aureus [14]) [µg/mL]	EC50 (Plasmodium falciparum) [µg/mL]	inhibition of growth at 15.62 µg/mL (Cryptococcus neoformans [15]) [%]	inhibition of growth at 7.8 µg/mL (Cryptococcus neoformans [16]) [%]	other results
COc1cc(C2=NN(c3cc(Cl)cc(Cl)c3)C(c3cccc(Nc4ccnc5cc(Cl)ccc45)c3)C2)cc(OC)c1OC (stereo not given)	25.6	2.69	> 200	10.6	5.81	21.9 (≈ 34.6 µM)	> 1000	5.79	3.82	0.27	> 1000	> 1000	0	> 1000	1.1	20.3	> 1000	10.9 (≈ 17.2 µM)	3.54	3.27	MIC (Neisseria gonorrhoeae): > 1000 µg/mL; inhibition of growth at 31.25 µg/mL (Cryptococcus neoformans [17]): 3.54%; EC50 (Leishmania panamensis): 16.5 µg/mL (≈ 26 µM); MIC50 (Candida albicans [18]): ≥ 250 µg/mL; MIC80 (Candida albicans [18]): ≥ 250 µg/mL; MIC50 (Cryptococcus neoformans [19]): ≥ 250 µg/mL; MIC80 (Cryptococcus neoformans [19]): ≥ 250 µg/mL; MIC (Pseudomonas aeruginosa): > 1000 µg/mL; inhibition of growth at 125 µg/mL (Cryptococcus neoformans [20]): 6.13%; MIC (Klebsiella pneumoniae [21]): > 1000 µg/mL
Clc1ccc2c(Nc3cccc(C4CC(c5ccc(Br)cc5)=NN4c4ccccc4)c3)ccnc2c1 (stereo not given)	45.1	8.46	9.2 (≈ 16.6 µM)	26.3	12.6	6.67 (≈ 12 µM)	> 1000	9.65	20	3.09	> 1000	> 1000	3.29	> 1000	4.31	44.9	> 1000	5.54 (≈ 10 µM)	7.94	7.67	MIC (Neisseria gonorrhoeae): > 1000 µg/mL; inhibition of growth at 31.25 µg/mL (Cryptococcus neoformans [17]): 11.8%; EC50 (Leishmania panamensis): 3.59 µg/mL (≈ 6.48 µM); MIC50 (Candida albicans [18]): ≥ 250 µg/mL; MIC80 (Candida albicans [18]): ≥ 250 µg/mL; MIC50 (Cryptococcus neoformans [19]): ≥ 250 µg/mL; MIC80 (Cryptococcus neoformans [19]): ≥ 250 µg/mL; MIC (Pseudomonas aeruginosa): > 1000 µg/mL; inhibition of growth at 125 µg/mL (Cryptococcus neoformans [20]): 20.1%; MIC (Klebsiella pneumoniae [21]): > 1000 µg/mL
